The text below walks through data of ChEMBL document CHEMBL4118209, “Development of autotaxin inhibitors: A series of zinc binding triazoles” (Bioorg Med Chem Lett, 2018).

In general, IC50 refers to the concentration needed to halve the response being measured. For orientation: bioavailability means dose-corrected exposure relative to a reference, in per cent. High values mean much systemic uptake, low ones little systemic uptake. The term inhibition in vivo denotes how much of the control response was suppressed. Usually fraction unbound stands for free concentration divided by total concentration. A high value points to weak binding. The Tmax is the time at which the peak concentration occurs. The term clearance denotes the volume of plasma or blood freed of the substance per unit of time. A lower clearance goes with inefficient removal. By AUC is commonly meant concentration integrated over time. Low readings indicate less exposure, high ones more exposure. As a reminder, the half-life is how long it takes for the measured level to halve. Low readings indicate rapid decline, high ones slow decline. Usually Cmax stands for the peak of the concentration-time curve.

Converted amounts (≈) assume the structure as drawn.

For data set [1], the target named is T1, Voltage-gated inwardly rectifying potassium channel KCNH2 (Homo sapiens, UniProt Q12809). Kind of data set: Displacement of [3H]dofetilide from human ERG expressed in HEK293 cells after 45 mins by scintillation counting method. On the technique in general: Loss of bound radioactivity is the signal in a displacement assay; it reports binding, not function.
T1 sequence (Q12809 whole entry): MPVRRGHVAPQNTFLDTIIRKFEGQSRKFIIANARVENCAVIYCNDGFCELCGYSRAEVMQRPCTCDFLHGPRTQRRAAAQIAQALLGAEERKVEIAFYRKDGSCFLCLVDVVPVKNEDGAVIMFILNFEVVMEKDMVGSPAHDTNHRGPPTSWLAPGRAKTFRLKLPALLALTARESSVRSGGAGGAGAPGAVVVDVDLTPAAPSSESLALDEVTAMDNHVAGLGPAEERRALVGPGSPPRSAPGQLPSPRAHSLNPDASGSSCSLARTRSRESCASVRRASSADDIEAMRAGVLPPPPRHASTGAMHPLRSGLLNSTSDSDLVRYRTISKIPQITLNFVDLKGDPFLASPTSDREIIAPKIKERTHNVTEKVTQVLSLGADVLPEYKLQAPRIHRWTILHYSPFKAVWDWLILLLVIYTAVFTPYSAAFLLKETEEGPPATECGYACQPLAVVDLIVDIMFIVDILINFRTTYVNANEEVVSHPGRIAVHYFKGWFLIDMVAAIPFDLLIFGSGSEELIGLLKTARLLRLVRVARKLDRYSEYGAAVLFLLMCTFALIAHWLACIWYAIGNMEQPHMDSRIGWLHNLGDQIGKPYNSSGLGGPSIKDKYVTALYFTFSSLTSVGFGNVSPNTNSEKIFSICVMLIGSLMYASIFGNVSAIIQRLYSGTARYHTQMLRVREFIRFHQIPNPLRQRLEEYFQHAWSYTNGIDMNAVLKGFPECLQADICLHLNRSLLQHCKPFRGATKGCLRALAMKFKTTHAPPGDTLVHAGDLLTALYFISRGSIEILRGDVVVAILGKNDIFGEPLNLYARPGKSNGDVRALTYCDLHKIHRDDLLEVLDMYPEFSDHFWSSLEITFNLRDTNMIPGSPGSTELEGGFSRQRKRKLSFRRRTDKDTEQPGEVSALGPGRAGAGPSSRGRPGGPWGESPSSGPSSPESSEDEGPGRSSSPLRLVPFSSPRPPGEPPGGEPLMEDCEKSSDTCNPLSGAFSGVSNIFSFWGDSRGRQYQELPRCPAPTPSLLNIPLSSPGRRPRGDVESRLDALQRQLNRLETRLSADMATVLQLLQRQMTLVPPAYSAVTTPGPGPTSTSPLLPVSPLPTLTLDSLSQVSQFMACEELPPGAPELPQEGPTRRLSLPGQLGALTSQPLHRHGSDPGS

The nature of data set [2]: Equilibrium solubility of compound at pH 6.8 by high-throughput screening method. Particulars: buffer.
Data set [3] is described as follows: Oral bioavailability in Lewis rat at 1 to 100 mg/kg dosed via gavage after 1.25 to 24 hrs. The conditions noted are these: in vivo. In kind it is ADME, organism-based.
The nature of data set [4]: Permeability assessed as drug absorption at 50 ug/ml after 5 hrs by PAMPA. The conditions noted are these: at 50 µg/mL. (The PAMPA barrier holds no transporters, so it reflects passive diffusion.)
Data set [5] relates to Rattus norvegicus. The data set can be described thus: In vivo inhibition of ATX in Sprague-Dawley rat assessed as reduction in LPA 18:1 levels in serum at 0.3 mg/kg, po measured over 24 hrs by LCMS analysis relative to control. The class given is functional. An outline of the steps: (§1)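 Male Sprague-Dawley rats (n = 6 per group) were given compound or vehicle (0.5% methyl cellulose:0.5% Tween80) orally at 5 ml/kg. Tail-vein blood was taken at various times without anticoagulant, held 30 min at room temperature, and spun at 700g for 10 min. Serum was stored at −80 °C. LPA isoforms were measured by LC-MS/MS, and PK/PD was assessed with a link model.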

The nature of data set [6]: Fraction unbound in rat plasma at 5 uM after 2 to 6 hrs by rapid equilibrium dialysis method. The class given is ADME, cell-free. (In equilibrium dialysis free small molecules cross a membrane that holds back macromolecules.)
For data set [7], the system named is Rattus norvegicus. The data set can be described thus: In vivo inhibition of ATX in Sprague-Dawley rat assessed as reduction in LPA 24:4 levels in serum at 0.3 mg/kg, po measured over 24 hrs by LCMS analysis relative to control. In kind it is functional. Particulars: in the assay text read “LPA 20:4” for “LPA 24:4”. An outline of the steps: as §1
The nature of data set [8]: Volume of distribution at steady state in Sprague-Dawley rat at 1 mg/kg, iv. In kind it is ADME, organism-based. The conditions noted are these: in vivo, read-out: Vdss.
Data set [9] is described as follows: Tmax in Sprague-Dawley rat at 10 mg/kg, po. The conditions noted are these: in vivo. The class given is ADME, organism-based.
The nature of data set [10]: Clearance in Sprague-Dawley rat at 1 mg/kg, iv. Particulars: in vivo. In kind it is ADME, organism-based.
Data set [11] concerns Rattus norvegicus. Kind of data set: In vivo inhibition of ATX in po dosed Sprague-Dawley rat assessed as reduction in LPA 24:4 levels in serum measured over 24 hrs by LCMS analysis. In kind it is functional, organism-based. Particulars: in the assay text read “LPA 20:4” for “LPA 24:4”. The method, boiled down:
as §1

Data set [12] deals with T2, Autotaxin (Homo sapiens, UniProt Q13822). The data set can be described thus: Inhibition of ATX in human serum assessed as reduction in LPA 18:1 levels after 3 hrs by LC-MS/MS analysis. An outline of the steps: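 Human serum was cleared of coagulated blood by centrifugation (2100g, 10 min, room temperature) and stored at −80 °C. It was incubated with compound (0.5 nM–10 μM) with shaking at 37 °C for 3 h. LPA was extracted into methanol with 30 mM citric acid and LPA 17:0 internal standard (0.5 µM), then quantified by LC-MS/MS (negative-ion MRM). IC50 was obtained by non-linear regression.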

For data set [13], the target named is T2, Autotaxin. Kind of data set: Inhibition of ATX (unknown origin) assessed as decrease in choline release.
The test system of data set [14] is Rattus norvegicus. Kind of data set: AUC (0 to infinity) in Sprague-Dawley rat at 10 mg/kg, po. In kind it is ADME, organism-based. Further details: dose 10 mg/kg, time infinity, route oral. The conditions noted are these: in vivo.
Data set [15] has as its system Rattus norvegicus. Kind of data set: In vivo inhibition of ATX in Sprague-Dawley rat assessed as reduction in LPA 16:0 levels in serum at 0.3 mg/kg, po measured over 24 hrs by LCMS analysis relative to control. The class given is functional. An outline of the steps: as §1
Data set [16] has as its system Rattus norvegicus. Kind of data set: In vivo inhibition of ATX in po dosed Sprague-Dawley rat assessed as reduction in LPA 18:1 levels in serum measured over 24 hrs by LCMS analysis. In kind it is functional, organism-based. The method, boiled down: as §1
The nature of data set [17]: Thermodynamic solubility in FeSSIF. In kind it is physicochemical. The conditions noted are these: read-out: Therm_solubility.
Data set [18] is described as follows: Intrinsic clearance in human liver microsomes at 1 uM by HPLC analysis. The class given is ADME, microsome. Particulars: read-out: CLH.
A short description of data set [19]: Oral bioavailability in Sprague-Dawley rat at 10 mg/kg. The class given is ADME, organism-based. The conditions noted are these: in vivo.
For data set [20], the system named is Rattus norvegicus. The data set can be described thus: In vivo inhibition of ATX in po dosed Sprague-Dawley rat assessed as reduction in LPA 16:0 levels in serum measured over 24 hrs by LCMS analysis. The class given is functional, organism-based. An outline of the steps: as §1
Data set [21] deals with Rattus norvegicus. Kind of data set: In vivo inhibition of ATX in Sprague-Dawley rat assessed as reduction in LPA 18:0 levels in serum at 0.3 mg/kg, po measured over 24 hrs by LCMS analysis relative to control. In kind it is functional. The method, boiled down: as §1
Data set [22] relates to Rattus norvegicus. Kind of data set: In vivo inhibition of ATX in po dosed Sprague-Dawley rat assessed as reduction in LPA 18:0 levels in serum measured over 24 hrs by LCMS analysis. The class given is functional, organism-based. An outline of the steps: as §1
The nature of data set [23]: Half life in Sprague-Dawley rat at 1 mg/kg, iv. The class given is ADME, organism-based. The conditions noted are these: in vivo.
The nature of data set [24]: Intrinsic clearance in Sprague-Dawley rat liver microsomes at 1 uM by HPLC analysis. The class given is ADME, microsome. Particulars: read-out: CLH.
The nature of data set [25]: Fraction unbound in human plasma at 5 uM after 2 to 6 hrs by rapid equilibrium dialysis method. The class given is ADME, cell-free.
The target of data set [26] is T1, Voltage-gated inwardly rectifying potassium channel KCNH2. The data set can be described thus: Inhibition of human ERG expressed in CHO-K1 cells at -90 mV holding potential by Qpatch clamp assay.
Data set [27] in a line: Cmax in Sprague-Dawley rat at 10 mg/kg, po. In kind it is ADME, organism-based. Further details: dose 10 mg/kg, route oral. The conditions noted are these: in vivo.

With `O=C(CCN1CCN(C(=O)OCc2cc(Cl)cc(Cl)c2)CC1)c1ccc2[nH]c(=O)oc2c1`, the IC50 in data set [1] amounted to 2700 nM. This molecule registered a solubility thermodynamic in data set [2] of 10 to 11 µg/mL (≈ 20.9 to 23 µM). The molecule also gave a bioavailability in [3] of 43 to 83%. Also, the Drug absorption in data set [4] worked out at 81%.
Consider `O=C(CCCc1c[nH]nn1)NC1CCN(C(=O)OCc2cc(Cl)cc(Cl)c2)CC1`, for which the inhibition in vivo at 0.3 mg/kg with Rattus norvegicus [5], in the data set with Rattus norvegicus [7], with Rattus norvegicus [15] and with Rattus norvegicus [21] was 70 to 80% in each case. The fraction unbound at 5 µM in data set [6] was determined as 0.04; in data set [25], 0.026. For the same molecule, the Vd in data set [8] worked out at 2.5 L/kg. The Tmax in data set [9] is 1.3 h. Also, the clearance in data set [10] was found to be 16 mL/min/kg. For the same molecule, the IC50 in the data set on Rattus norvegicus [11] was 20 nM; on Autotaxin [12], 9 nM; on Autotaxin [13], 3.1 nM; with Rattus norvegicus [16], 20 nM; in the data set on Rattus norvegicus [20], 20 nM; in the data set on Rattus norvegicus [22], 20 nM. This molecule had an IC50 in data set [26] of 20900 nM. Also, the AUC with Rattus norvegicus [14] was 17 µM·h. Also, the solubility thermodynamic in data set [17] was 126 µg/mL (≈ 286 µM). For the same molecule, the figures for the microsomal CLint at 1 µM in [18] and in [24] were 59 µL/min/mg and 104 µL/min/mg, respectively. In data set [19], this molecule registered a bioavailability of 68%. In data set [23], this molecule gave a half-life of 5.3 h. Moreover, the Drug absorption in data set [4] is reported as 43%. Besides, the concentration in [27] peaked (Cmax) at 2.85 µM.
For `O=C(CCCc1c[nH]nn1)NC1CCN(C(=O)OCc2ccc(C(F)(F)F)cc2)CC1`, on Autotaxin [13], the IC50 was 39 nM. Further, the Drug absorption in data set [4] is reported as 35%.
As to `O=C(CCCc1c[nH]nn1)NC1CCN(C(=O)OCc2ccc(Cl)cc2Cl)CC1`, the Drug absorption in data set [4] is listed as 43%.
Turning to `O=C(CCc1c[nH]nn1)NC1CCN(C(=O)OCc2cc(Cl)cc(Cl)c2)CC1`, the microsomal CLint at 1 µM in data set [24] was 75 µL/min/mg.
In the case of `O=C(NCCN1CCN(C(=O)OCc2cc(Cl)cc(Cl)c2)CC1)c1c[nH]c(=O)o1`, the IC50 at Autotaxin [13] amounted to 370 nM. Also, the solubility thermodynamic in data set [2] turned out to be 60 µg/mL (≈ 135 µM). Also, in data set [4], the Drug absorption turned out to be 35%.
Turning to `O=C(NCCC1CCN(C(=O)OCc2cc(Cl)cc(Cl)c2)CC1)c1c[nH]c(=O)o1`, on Autotaxin [13], the IC50 was determined as 86 nM. This molecule also registered a solubility thermodynamic in data set [2] of 80 µg/mL (≈ 181 µM). Also, in [4], the Drug absorption came out at 68%.
In the case of `CN(CCC1CCN(C(=O)OCc2cc(Cl)cc(Cl)c2)CC1)C(=O)c1c[nH]c(=O)o1`, the Vd in [8] stood at 2.2 L/kg. Further, the Tmax in [9] stood at 2.5 h. This molecule registered a clearance in data set [10] of 12 mL/min/kg. In the data set on Rattus norvegicus [14], the AUC is 25 µM·h. This molecule displayed a bioavailability in [19] of 80%. In data set [23], this molecule gave a half-life of 4.8 h. The microsomal CLint at 1 µM in data set [24] turned out to be 235 µL/min/mg. The fraction unbound at 5 µM in data set [25] came to 0.005. The same molecule gave a Cmax in data set [27] of 3.4 µM.
On to `O=C(CCCc1c[nH]nn1)NC1CCN(C(=O)OCc2cc(F)cc(Cl)c2)CC1`, for which the Drug absorption in data set [4] is given as 35%.
Take `N#Cc1cc(Cl)cc(COC(=O)N2CCC(NC(=O)CCCc3c[nH]nn3)CC2)c1`: on Autotaxin [13], the IC50 amounted to 7.7 nM. Besides, the Drug absorption in data set [4] was 21%.
As to `CN(CCC1CCN(C(=O)OCc2cc(Cl)cc(Cl)c2)CC1)C(=O)c1c[nH]nn1`, the IC50 on Autotaxin [13] was 150 nM; in data set [26], 8600 nM. Also, in data set [24], the microsomal CLint at 1 µM came to 51 µL/min/mg. For the same molecule, the Drug absorption in data set [4] turned out to be 97%.
`CN(C(=O)CCCc1c[nH]nn1)C1CCN(C(=O)OCc2cc(Cl)cc(Cl)c2)CC1`: the Drug absorption in data set [4] worked out at 89%.
`O=C(CCN1CCN(C(=O)OCC2CCCCC2)CC1)c1ccc2[nH]c(=O)oc2c1`: the IC50 on Autotaxin [13] was determined as 240 nM.
On to `Cn1cc(CCCC(=O)NC2CCN(C(=O)OCc3cc(Cl)cc(Cl)c3)CC2)nn1`, for which the IC50 at Autotaxin [13] turned out to be 1370 nM.
Take `O=C(OCc1cc(Cl)cc(Cl)c1)N1CC(N2CCN(C(=O)c3ccc4[nH]c(=O)oc4c3)CC2)C1`: at Autotaxin [13], the IC50 was 3.9 nM.
Take `O=C(CCN1CCN(C(=O)OCC2CCCC2)CC1)c1ccc2[nH]c(=O)oc2c1`: the IC50 on Autotaxin [13] was found to be 170 nM.
On the same count and under the same terms, the result for `O=C(NCC1(O)CCN(C(=O)OCc2cc(Cl)cc(Cl)c2)CC1)c1ccc2[nH]c(=O)oc2c1` reads 8 nM; that for `O=C(CCN1CCN(C(=O)OCc2ccccc2)CC1)c1ccc2[nH]c(=O)oc2c1`, 130 nM.
Same read-out and setting: with `O=C(NCCC1CN(C(=O)OCc2cc(Cl)cc(Cl)c2)CCO1)c1ccc2[nH]c(=O)oc2c1` (racemic) the figure was 10 nM; with `O=C(OCc1cc(Cl)cc(Cl)c1)N1CCC(N2CCN(C(=O)c3ccc4[nH]c(=O)oc4c3)CC2)C1` (racemic), 18 nM.
